These results are taken from ChEMBL document CHEMBL2331340, “Novel antitumor indolizino[6,7-b]indoles with multiple modes of action: DNA cross-linking and topoisomerase I and II inhibition” (J Med Chem, 2013).

Molecules are shown by their SMILES. The source made the active and inactive calls. The rule behind the calls is not given here.

Data set [1] deals with NCI-H460. Description: Induction of apoptosis in human H460 cells assessed as increase in cleaved PARP expression at IC50 after 24 to 72 hrs by Western blotting analysis. In kind it is functional, cell-based. In short, it runs like this:
(§1)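 H460 cells treated at IC50 for 24 and 72 h. Lysate proteins separated by SDS-PAGE and blotted to nitrocellulose, blocked in 5% milk/PBST. Primary antibodies to caspase-3, caspase-7, PARP (full-length and cleaved) and β-actin applied for 1 h at room temperature or overnight at 4 °C; HRP secondary with ECL detection.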

Data set [2] concerns Escherichia coli. In words: Induction of Escherichia coli pEGFP-N1 DNA interstrand cross-linking at 1 to 10 uM after 2 hrs by alkaline agarose gel shift assay. In short, it runs like this: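 Plasmid pEGFP-N1 DNA (1500 ng) incubated with compound at 1, 5 and 10 μM in 3 mM NaCl/1 mM sodium phosphate pH 7.4/1 mM EDTA, 2 h at 37 °C. DNA then BamHI-linearized, EtOH-precipitated, denatured in 0.5 N NaOH/10 mM EDTA, run on 0.8% alkaline agarose at 4 °C (18 V, 22 h), stained with ethidium bromide.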
(In general: Mobility shift assays separate free from complexed probe on a gel.)

The subject of data set [3] is A549. Description: Antitumor activity against human A549 cells xenografted in nude mouse assessed as tumor growth inhibition at 25 mg/kg, iv qd administered 4 days measured on day 20 relative to vehicle-treated control. In kind it is functional. The settings on record: read-out: TGI.
In data set [4] the test system is HCT-116. Description: Cytotoxicity against human HCT116 cells after 72 hrs by Alamar blue assay. As to conditions: HCT-116, 72 h. In kind it is functional, cell-based. In short, it runs like this: (§2)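 Cells exposed to compound for 72 h, then Alamar blue added with a further 10−12 h at 37 °C and a spectrophotometric read. IC50 from six or seven concentrations by median-effect analysis; mean ± STDEV, n = 3. CL141T is a line derived from a patient lung tumor passaged as a SCID mouse xenograft.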

Data set [5] in a line: Cell cycle arrest in human CL141T cells assessed as accumulation at G2/M phase at 0.5 x IC50 to 1 x IC50 after 48 to 72 hrs by propidium iodide staining-based FACS flow cytometric analysis. In kind it is functional. In short, it runs like this: (§3)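 CL141T cells treated at 0.5-, 1- and 2-fold IC50 for 24, 48 and 72 h. Cells fixed in ice-cold 70% EtOH, then stained with 4 μg/mL propidium iodide in PBS with 1% Triton X-100 and 0.1 mg/mL RNase A. Phase distribution from flow cytometry DNA histograms; sub-G1 fraction scored as well.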
In general terms: A flow cytometer gives signals particle by particle.

Data set [6] in a line: Cell cycle arrest in human CL141T cells assessed as accumulation at G1 phase at 1 x IC50 to 2 x IC50 after 24 hrs by propidium iodide staining-based FACS flow cytometric analysis. The format is functional. A digest of the protocol:
as §3

Data set [7] has as its system MES-SA. In words: Resistance factor, ratio of IC50 for human MES-SA/Dx5 cells to IC50 for human MES-SA cells. In kind it is functional.
Data set [8] is described as follows: Half life in rat plasma at 1 to 10 ug/mL after 1 to 4 hrs by HPLC analysis. In kind it is ADME, cell-free. A digest of the protocol: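 Rat plasma spiked at 1 and 10 μg/mL and held 1, 2, 3 and 4 h at room temperature. Protein precipitated with acetonitrile containing 10 μg/mL propyl paraben internal standard, centrifuged, filtered. Analysed by reversed-phase C18 HPLC in acetonitrile/10 mM NaH2PO4 pH 4.5 (32:68). Stability given as mean relative error, at least three replicates per concentration.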

Data set [9] has as its system HT-29. Description: Antitumor activity against human HT-29 cells xenografted in nude mouse assessed as tumor growth inhibition at 25 mg/kg, iv qd administered 4 days measured on day 20. The format is functional, organism-based. Also noted: dose 25 mg/kg. On the technique in general: A xenograft is tissue or cells of one species grown in another, often human tumour cells in immunodeficient mice.

The nature of data set [10]: Cytotoxicity against human CL141T cells after 72 hrs by Alamar blue assay. In kind it is functional, cell-based. A digest of the protocol:
as §2

Data set [11] is described as follows: Cell cycle arrest in human CL141T cells assessed as accumulation at G2/M phase at 2 x IC50 after 24 hrs by propidium iodide staining-based FACS flow cytometric analysis. The format is functional. In short, it runs like this: as §3
Data set [12] in a line: Cytotoxicity against human MES-SA/Dx5 cells after 72 hrs by Presto Blue assay. The format is functional, cell-based. The settings on record: MES-SA/Dx5, 72 h. A digest of the protocol: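 MES-SA and doxorubicin-resistant MES-SA/dx5 cells exposed for 72 h, then PrestoBlue added for 3 h at 37 °C, absorbance read at 570 and 600 nm. IC50 by median-effect analysis of six or seven concentrations; mean ± STDEV of three to six independent experiments.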

Data set [13] deals with KB. Description: Cytotoxicity against human KB cells after 72 hrs by Alamar blue assay.
Data set [14] deals with MX1. In words: Cytotoxicity against human MX1 cells after 72 hrs by SRB assay. The format is functional, cell-based. The settings on record: MX1, 72 h.
Data set [15] in a line: Cytotoxicity against human OECM1 cells after 72 hrs by Alamar blue assay. The format is functional, cell-based. As to conditions: OECM1, 72 h. In short, it runs like this:
as §2

In data set [16] the test system is NCI-H460. Description: Induction of apoptosis in human H460 cells assessed as increase in cleaved caspase 7 expression at IC50 after 24 to 72 hrs by Western blotting analysis. In kind it is functional, cell-based. A digest of the protocol: as §1

What is called IC50 is the midpoint of a concentration-inhibition curve. A low value points to higher potency. Broadly, the half-life is the time in which the quantity being followed falls by half. Low values mean rapid decline, high ones slow decline.

As to `Cc1c(CO)c(CO)c2n1Cc1c(c3ccccc3n1C)C2`, the result in data set [1], in [2], in data set [5], in data set [6] and in data set [16] was Active. In addition, the inhibition in vivo at 25 mg/kg in data set [3] came to 50%. The IC50 was found to be 1000 nM in [4]; 510 nM in [10]; 120 nM in [12]; 2510 nM in [13]; 220 nM in [14]; 960 nM in data set [15]. For the same compound, the “Ratio IC50” value in [7] came out at 0.52. The compound further showed a half-life in data set [8] of 12.4 h. For the same compound, in [9], the TGI entry was “Active”. Besides, the outcome in [11] was inactive.
